Screening results (PubChem)
MrgX1 allo act = positive allosteric modulators of MrgX1, primary screen, HEK293 cells, Fluo-4 calcium flux; B-score at 10 µM; actives 0.63% (n = 310,000); FDSS; active compounds read high; Mas-related G-protein coupled receptor member X1 (Homo sapiens), Q96LB2; AID 588675, 2011;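 active = plate-corrected calcium response at least 3 library SD above typical, normal starting fluorescence, not activating the receptor alone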;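 also: compound read alongside a low EC10 to EC30 dose of BAM8-22 agonist; peak minus trough fluorescence over baseline measured at the second addition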
Target sequence (Q96LB2 whole entry, looked up): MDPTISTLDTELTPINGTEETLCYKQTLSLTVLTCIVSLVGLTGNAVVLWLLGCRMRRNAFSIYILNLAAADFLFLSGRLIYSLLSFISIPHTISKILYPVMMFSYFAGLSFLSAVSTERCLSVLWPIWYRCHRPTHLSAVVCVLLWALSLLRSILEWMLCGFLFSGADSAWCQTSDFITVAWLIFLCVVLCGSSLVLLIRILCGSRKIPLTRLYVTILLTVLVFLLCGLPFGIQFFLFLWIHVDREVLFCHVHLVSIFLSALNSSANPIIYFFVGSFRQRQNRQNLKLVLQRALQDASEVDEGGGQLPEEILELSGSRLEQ
MrgX1 agonist = agonists of human MrgX1 receptor, primary screen, HEK293 cells, Fluo-4 calcium flux | Fluo-4 calcium fluorescence, agonist mode; active compounds read high | AID 588627, 2011 | Mas-related G-protein coupled receptor member X1 (Homo sapiens), Q96LB2 | B-score at 10 µM | actives 0.44% (n = 310,000);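 active = calcium response B-score plate-corrected fluorescence ratio at least 3 library SD, with starting fluorescence B-score inside 5 SD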
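Test system: Stable human MrgX1 HEK293 cell line | Schedule: Overnight plating before 1 h dye loading | Read-out basis: Baseline-normalised fluorescence change ratio, B-scored | Detection: Kinetic calcium dye fluorescence, Fluo-4 NW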
RGS4 block = RGS4 inhibitors, primary screen, cell-based, HEK293 M3R inducible RGS4, calcium flux; B-score at 10 µM; actives 0.45% (n = 310,000); Fluo-4 calcium flux; active compounds read high; triggered by carbachol at its EC20; AID 463165, 2010;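 active = B-score, a plate-corrected calcium signal, over three deviations above library mean, with baseline fluorescence within five deviations of library mean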;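 also: RGS4 expression induced by doxycycline in cells with stable M3 receptor; B-score is computed from the integrated fluorescence ratio over baseline after carbachol; higher B-score means a larger calcium signal and so more RGS4 inhibition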
Target sequence (P49798 whole entry, looked up): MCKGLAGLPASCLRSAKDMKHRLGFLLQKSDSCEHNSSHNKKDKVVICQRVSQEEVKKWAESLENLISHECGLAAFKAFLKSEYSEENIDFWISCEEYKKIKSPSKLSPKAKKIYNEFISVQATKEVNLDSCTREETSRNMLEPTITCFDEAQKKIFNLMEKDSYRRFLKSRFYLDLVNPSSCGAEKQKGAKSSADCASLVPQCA
RGS4 act = RGS4 potentiators or activators, primary screen, cell-based, HEK293 M3R inducible RGS4, calcium flux | actives 0.92% (n = 310,000) | B-score at 10 µM | carbachol calcium flux Fluo4; active compounds read low | AID 463111, 2010;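 active = B-score of the integrated calcium signal more than 4 SD below the library mean, with starting fluorescence not abnormally high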;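 also: negative B-score means reduced calcium response which marks RGS4 activation or potentiation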
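Material: Inducible-RGS4 HEK293 cells carrying M3 receptor; also added: carbachol at ECmax as muscarinic agonist stimulus; incubation: compound preincubation 20 min at room temperature before agonist; signal: Fluo4-AM (2 µM) calcium-flux fluorescence, kinetic read; measure: integrated calcium ratio converted to B score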
MrgX1 antag = antagonists of human MrgX1 receptor, primary screen, HEK293 cells, Fluo-4 calcium flux; Mas-related G-protein coupled receptor member X1 (Homo sapiens), Q96LB2; BAM8-22 antagonism; active compounds read low; B-score at 10 µM; actives 1.3% (n = 310,000); AID 588676, 2011;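 active = calcium-response B-score plate-corrected more than 3 library SD below zero, starting fluorescence within 5 deviations, no agonist response on first addition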;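 also: peak minus trough fluorescence over baseline after final BAM8-22 challenge near maximal dose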
MrgX1 ant reconf = MrgX1 receptor antagonists, duplicate retest, confirmation, HEK293 cells, Fluo-4 calcium flux. remaining BAM8-22 calcium response % of control (active compounds read low), % at 10 µM. actives 19% (n = 2,300). BAM8-22 calcium flux; active compounds read low. shares compounds with MrgX1 antag;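 active = remaining agonist calcium response no higher than 100% minus 3 SD of agonist-only control wells, with starting fluorescence near control levels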;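 also: agonist BAM8-22 given at a near maximal EC90 to ECmax level; peak minus minimum fluorescence divided by baseline after agonist addition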
HEK293 Ca flux = nonspecific calcium signal in parental HEK293, confirmation, counter-screen for MrgX1 antagonist project, parental HEK293 cells, Fluo-4 calcium flux; shares compounds with MrgX1 antag; Fluo-4 calcium fluorescence, FDSS; fluorescence ratio F(max-min)/F0 at 10 µM; actives 2% (n = 4,000); AID 624111, 2012;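 active = duplicate-averaged calcium fluorescence ratio at least three times the standard deviation of buffer wells, a nonspecific response in parental cells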
HEK293 Ca counter = calcium response in parental HEK293 cells, primary screen, counter-screen for MrgX1 allosteric activator project, cell-based, Fluo-4 calcium flux, duplicate. shares compounds with MrgX1 antag. Fluo-4 fluorescence ratio; active compounds read high. fluorescence ratio F(max-min)/F0 at 10 µM. actives 0.4% (n = 4,000). AID 624114, 2012;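 active = calcium fluorescence ratio, averaged over duplicates, at least 3 SD of the buffer-well ratio, meaning a nonspecific response in receptor-free cells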;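 also: untransfected parental HEK293 lacking MrgX1 used as counterscreen for MrgX1 allosteric activators; fluorescence change taken during the second addition on a kinetic imager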
HEK293 Ca cntr2 = calcium response in parental HEK293 cells, primary screen, counter-screen for MrgX1 agonist project, cell-based, Fluo-4 calcium flux, duplicate, agonist mode | shares compounds with MrgX1 antag | AID 624115, 2012 | actives 8.7% (n = 4,000) | Fluo-4 calcium fluorescence (FDSS); active compounds read high | fluorescence ratio F(max-min)/F0 at 10 µM;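 active = calcium fluorescence ratio at least three times the spread of buffer wells, meaning a non-specific response in parental cells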
Numbers without * were called inactive; i = inactive; x = no result given. Compounds with a hit are over-represented: about 3.5% of the library has one in this group of screens.

SMILES | MrgX1 allo act | MrgX1 agonist | RGS4 block | RGS4 act | MrgX1 antag | MrgX1 ant reconf | HEK293 Ca flux | HEK293 Ca counter | HEK293 Ca cntr2
OCCN(CCO)c1ccc2ccccc2c1 | i | i | i | i | i | x | x | x | x
CCOC(=O)N1c2ccccc2Sc2ccccc21 | i | i | i | i | i | x | x | x | x
O=C(N/C(=C\c1ccc(Br)cc1)C(=O)N1CCOCC1)c1ccco1 | i | i | i | i | i | x | x | x | x
Cc1nc2n(n1)C(c1ccccc1)C1=C(CC(c3ccco3)CC1=O)N2 (stereo not given) | i | i | i | i | -7.9* | i | i | i | i
COc1ccc(-c2csc(NCCc3nc4cc(C(=O)NCCCO)ccc4n3Cc3ccc(C)cc3)n2)cc1 | i | i | i | i | i | x | x | x | x
Cc1cccc(N(C)S(=O)(=O)c2cc3c(cc2C)n(C)c(=O)c(=O)n3C)c1 | i | i | i | i | -4.7* | i | i | i | i
CC12C(=O)N(c3ccc(C(=O)N4CCOCC4)cc3)C(=O)C1C1c3ccccc3C2c2ccccc21 (stereo not given) | i | i | i | i | i | x | x | x | x
NC(=O)C1CCN(CC(=O)Nc2cccc(C(=O)Nc3cccc(C(F)(F)F)c3)c2)CC1 | i | i | i | i | -7* | 84%* | i | i | i
O=C(NCCc1ccccc1)NC1CCCCC1 | i | i | i | i | -4.8* | i | i | i | i
CC(Oc1ccc(Br)cc1)C(=O)Nc1ccc(S(=O)(=O)N(C)C2CCN(C)CC2)cc1 (stereo not given) | i | i | i | i | -16* | i | i | i | 48*
Cc1cc(C)c2c(CN3CCN(Cc4ccccc4)CC3)cc(=O)oc2c1 | i | i | i | i | i | x | x | x | x
CCOC(=O)C1=C(c2ccccc2)NC(=S)NC1c1cccc([N+](=O)[O-])c1 (stereo not given) | i | i | i | i | i | x | x | x | x
COc1ccc(-n2c(=S)[nH]c3cc(C(=O)Nc4ccc(C)c(F)c4)ccc3c2=O)c(OC)c1 | i | i | i | i | -5* | i | i | i | i
CCOC(=O)c1cnc2ccccc2c1Nc1ccc2c(c1)OCCO2 | i | i | i | i | -5.5* | i | i | i | i
CN(C)c1ccc(S(=O)(=O)N2CCCCC2)cc1NC(=O)C1=NN(c2ccccc2)C(=O)CC1 | i | i | i | i | i | x | x | x | x
Cc1nc(=O)c(-c2ccccc2)c(C)n1-c1ccc(S(N)(=O)=O)cc1 | i | i | i | i | i | x | x | x | x
Cc1cc2c3nonc3ccc2n1-c1ccccc1 | i | i | i | i | -5.2* | 84%* | i | i | i
COc1ccc(S(=O)(=O)N2CCC3(CC2)OCCN3S(=O)(=O)c2ccc(C)cc2)cc1OC | i | i | i | i | -6.6* | i | i | i | i
Cc1cc(C2N=C(N)Nc3nc4ccccc4n32)c(C)n1-c1ccccc1Cl (stereo not given) | i | i | i | i | -5.5* | i | i | i | i
Cc1ccc(S(=O)(=O)Cn2nnnc2C(C(C)C)N2CCN(Cc3ccco3)CC2)cc1 (stereo not given) | i | i | i | i | -5.7* | i | i | i | i
Cc1ccc(CN2CC(C(=O)N3CCN(S(=O)(=O)c4c(F)cccc4F)CC3)CC2=O)cc1 (stereo not given) | i | i | i | i | i | x | x | x | x
COc1ccc(C(CNc2ncnc3sc(C)c(C)c23)N(C)C)cc1 (stereo not given) | i | i | i | i | i | x | x | x | x
CC(/C=C/c1ccc(N(C)C)cc1)=N\N=C(/N)SC1CC(=O)N(c2ccc(C(=O)O)cc2)C1=O (stereo not given) | i | i | i | i | i | x | x | x | x
CC(Oc1ccccc1Cl)C(=O)N(Cc1cccs1)C1CCS(=O)(=O)C1 (stereo not given) | i | i | i | i | i | x | x | x | x
C=CCc1cccc2cc(C(=O)Nc3ccc(CC(=O)O)cc3)c(=O)oc12 | i | i | i | i | i | x | x | x | x
SMILES | MrgX1 allo act | MrgX1 agonist | RGS4 block | RGS4 act | MrgX1 antag | MrgX1 ant reconf | HEK293 Ca flux | HEK293 Ca counter | HEK293 Ca cntr2
O=S(=O)(Nc1ccc(Cl)cn1)c1ccc2c(c1)OCCO2 | i | i | i | i | i | x | x | x | x
CN(C)CC[C@@H](c1ccc(Br)cc1)c1ccccn1 | i | i | i | i | i | x | x | x | x
Cc1ccc(OCCC(=O)OCC(=O)Nc2c(C)nn(-c3ccccc3)c2C)cc1 | i | i | i | i | i | x | x | x | x
CCn1ncc(N(C)N)c(Cl)c1=O | i | i | i | i | i | x | x | x | x
COc1ccc(NC(=O)c2cc(-c3cc(Cl)ccc3O)n[nH]2)c(OC)c1 | i | i | i | i | i | x | x | x | x
O=[N+]([O-])c1c(Nc2ccc(O)cc2)cc(Cl)c2nonc12 | i | i | i | i | -15* | 16%* | i | i | i
O=S(=O)(c1ccc(N2CCOCC2)cc1)N1CCOCC1 | i | i | i | i | -4.9* | i | i | i | i
O=C1CCc2cc(S(=O)(=O)N3CCN(c4ccccc4F)CC3)ccc2N1 | i | i | i | i | -5* | i | i | i | i
CC(C)Oc1ccc(C(CCN)C2CCCCC2)cc1 (stereo not given) | i | i | i | i | -4.7* | i | i | i | i
COc1ccc(Cl)cc1C(=O)NCC(c1ccco1)N1CCCC1 (stereo not given) | i | i | i | i | -5.2* | i | i | i | i
O=C(CCc1ccccc1)Nc1cc(C(F)(F)F)ccc1Cl | i | i | i | i | -4.5* | i | i | i | i
Cc1cc(Nc2ccccc2)n(-c2ccc(C(=O)O)cc2)n1 | i | i | i | i | -4.5* | i | i | i | i
